The source made the active and inactive calls. No cut-off for these calls is given here.

The test system of data set [1] is Raji. The data set can be described thus: Induction of apoptosis in human Raji cells assessed as necrotic cells at 1 uM after 48 hrs by Annexin V-FITC/propidium iodide staining based flow cytometry relative to control. The class given is functional. The method in brief: (§1)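 RAJI cells exposed to compound or control medium for 12 or 48 h were washed in PBS and resuspended in binding buffer. They were stained with FITC annexin V and PI for 15 min in the dark, and fluorescence was measured by flow cytometry.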
(In general: Flow cytometry measures light scatter and fluorescence of single cells or particles in a stream.)

Data set [2] concerns Raji. The data set can be described thus: Antiproliferative activity against human Raji cells after 48 hrs by MTT assay. The class given is functional, cell-based. An outline of the steps: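 RAJI cells were seeded at 5 × 10^3 cells per well and treated for 48 h, with a DMSO-matched control. MTT at 0.5 mg/mL was added for 4 h at 37 °C, followed by overnight lysis at 37 °C and absorbance at 570 nm. Each assay was done in triplicate. IC50 came from the dose-dependent percentage survival versus the control.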

Data set [3] is filed under the species Homo sapiens. As to the kind of experiment: Inhibition of NM23-H2 binding to c-Myc G-quadruplex DNA in human Raji cells up to 4 uM after 6 hrs by ChIP-PCR method. It is filed as cell-based.
For data set [4], the system named is Raji. The data set can be described thus: Induction of apoptosis in human Raji cells assessed as upregulation of p27 expression up to 4 uM after 12 hrs by Western blot method. It is filed as functional, cell-based. An outline of the steps:
(§2)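 After compound exposure (12 h for cell-cycle and apoptosis markers), RAJI cells were lysed in 1% NP-40 buffer. Protein at 50 μg per lane was run on 3–12% SDS-PAGE and transferred to nitrocellulose. Blots were probed with primary antibodies (GAPDH as loading reference) and detected with an HRP secondary and enhanced chemiluminescence.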
(In general: Immunoblotting shows a protein as a band on a membrane.)

For data set [5], the system named is Raji. As to the kind of experiment: Induction of apoptosis in human Raji cells assessed as necrotic cells at 0.5 uM after 48 hrs by Annexin V-FITC/propidium iodide staining based flow cytometry relative to control. It is filed as functional. An outline of the steps: as §1
The test system of data set [6] is Raji. The data set can be described thus: Cell cycle arrest in human Raji cells assessed as accumulation at G0/G1 phase after 6 hrs by propidium iodide staining based flow cytometry (reference value: 38.5%). It is filed as functional.
For data set [7], the system named is Raji. As to the kind of experiment: Induction of apoptosis in human Raji cells assessed as necrotic cells at 0.5 uM after 12 hrs by Annexin V-FITC/propidium iodide staining based flow cytometry relative to control. The class given is functional. The method in brief: as §1
In data set [8] the test system is Raji. The data set can be described thus: Antitumor activity against human Raji cells xenografted in NOD/SCID nude mouse assessed as reduction in tumor volume at 30 mg/kg, ip administered once daily for 2 weeks relative to control. The class given is functional. The method in brief:
(§3)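 NOD/SCID mice were implanted subcutaneously in the underarm with RAJI cells (5 × 10^6 per 100 μL of RPMI 1640 with 10% serum). Tumours reached […] after 1 week, and mice were then randomised. […] Tumour volume was recorded daily and tumour weight at the end.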

The test system of data set [9] is Raji. As to the kind of experiment: Induction of apoptosis in human Raji cells assessed as late apoptotic cells at 1 uM after 48 hrs by Annexin V-FITC/propidium iodide staining based flow cytometry (reference value: 0.1%). It is filed as functional. The method in brief: as §1
The subject of data set [10] is Raji. The data set can be described thus: Induction of apoptosis in human Raji cells assessed as early apoptotic cells at 1 uM after 12 hrs by Annexin V-FITC/propidium iodide staining based flow cytometry (reference value: 2.3%). It is filed as functional. The method in brief:
as §1

A further data set has as its system Mus musculus. As to the kind of experiment: Toxicity in NOD/SCID nude mouse xenografted with human Raji cells assessed as reduction in body weight at 15 to 30 mg/kg, ip administered once daily for 2 weeks measured every day during compound dosing. The class given is organism-based. The following applies: in vivo, 336 h. The method in brief: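 NOD/SCID mice implanted subcutaneously in the underarm with 5 × 10^6 RAJI cells in 100 μL RPMI 1640 with 10% serum; tumours grown about 1 week, then mice randomized. Body weight recorded daily; organ weights taken at end.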
On the technique in general: In xenograft studies the graft and the host belong to different species.

Data set [11] has as its system Raji. The data set can be described thus: Cell cycle arrest in human Raji cells assessed as accumulation at G0/G1 phase after 24 hrs by propidium iodide staining based flow cytometry (reference value: 38.5%). It is filed as functional.
Data set [12] deals with Raji. The data set can be described thus: Induction of apoptosis in human Raji cells assessed as upregulation of cleaved PARP expression up to 4 uM after 12 hrs by Western blot method. The class given is functional, cell-based. The method in brief: as §2
Data set [13] has as its system Raji. As to the kind of experiment: Antitumor activity against human Raji cells xenografted in NOD/SCID nude mouse assessed as reduction in tumor volume at 15 mg/kg, ip administered once daily for 2 weeks relative to control. The class given is functional. An outline of the steps:
as §3

Data set [14] in a line: Drug uptake in human Raji cells at 1 uM after 12 to 48 hrs. The class given is ADME, cell-based.
For data set [15], the system named is Raji. As to the kind of experiment: Induction of apoptosis in human Raji cells assessed as necrotic cells at 1 uM after 12 hrs by Annexin V-FITC/propidium iodide staining based flow cytometry relative to control. It is filed as functional. An outline of the steps: as §1
In data set [16] the test system is Raji. The data set can be described thus: Induction of apoptosis in human Raji cells assessed as late apoptotic cells at 1 uM after 12 hrs by Annexin V-FITC/propidium iodide staining based flow cytometry relative to control. It is filed as functional. The method in brief:
as §1

Data set [17] has as its system Raji. The data set can be described thus: Antitumor activity against human Raji cells xenografted in NOD/SCID nude mouse assessed as reduction in tumor weight at 15 to 30 mg/kg, ip administered once daily for 2 weeks relative to control. It is filed as functional, organism-based. An outline of the steps: as §3
Data set [18] concerns Raji. The data set can be described thus: Cell cycle arrest in human Raji cells assessed as accumulation at S phase after 12 hrs by propidium iodide staining based flow cytometry (reference value: 32.2%). It is filed as functional.
The test system of data set [19] is Raji. The data set can be described thus: Cell cycle arrest in human Raji cells assessed as accumulation at G0/G1 phase after 12 hrs by propidium iodide staining based flow cytometry (reference value: 38.5%). It is filed as functional.
Data set [20] is filed under the species Homo sapiens. As to the kind of experiment: Stabilization of c-Myc G-quadruplex DNA in human Raji cells assessed as decrease in amplification of exon-1 after 12 hrs by RT-PCR method. It is filed as cell-based. An outline of the steps: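 Exon-specific assay: RAJI and CA46 cells exposed to various ligand concentrations for 12 h; total RNA (2 μg) reverse-transcribed with oligo dT18 and M-MLV (42 °C 1 h). c-MYC exon 1 and exon 2, NM23-H2 and β-actin amplified by real-time PCR, products run on 1% agarose; untreated cells as control; three repeats, two-tailed unpaired t test.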

Data set [21] concerns Raji. As to the kind of experiment: Effect on NM23-H2 transcription level in human Raji cells up to 4 uM after 12 hrs by RT-PCR method. The class given is functional, cell-based.
Data set [22] deals with Raji. As to the kind of experiment: Induction of apoptosis in human Raji cells assessed as early apoptotic cells at 1 uM after 48 hrs by Annexin V-FITC/propidium iodide staining based flow cytometry (reference value: 1.8%). The class given is functional. The method in brief: as §1

For orientation: IC50 means the concentration needed to halve the response being measured. One may read the T/C as the result in the treated group divided by that in the control group, in per cent. `CN(C)CCCNc1c2ccccc2nc2c1oc1ccc(OCC3CCN(C)CC3)cc12`: the Activity with Raji [1] came to 0%; with Raji [5], 0%; with Raji [6], 50.2%; in the data set on Raji [7], 0%; with Raji [9], 37%; in the data set with Raji [10], 18.9%. In addition, the Activity entry in the data set with Mus musculus is recorded as “Non-Toxic”; with Raji [11], 56.3%; in the data set on Raji [15], 0%; in the data set with Raji [16] it was 0.3%; in the data set with Raji [18], 5.5%; with Raji [19] it was 60.2%. Also, the Activity result in the data set listed under Homo sapiens [20] was “Dose-dependent effect”; in the data set on Raji [22] it was 52.9%. For the same molecule, in the data set on Raji [2], it took 4.7 µM to reach half-maximal inhibition (IC50). For the same molecule, the outcome in the data set listed under Homo sapiens [3], in the data set on Raji [4], in the data set on Raji [12] and in the data set on Raji [17] was Active. Besides, the T/C in the data set with Raji [8] amounted to 26.6%; in the data set with Raji [13], 33.3%. In addition, the Drug uptake entry in data set [14] is “Not Active”. The outcome with Raji [21] was inactive.
